CHRM5 antagonist: human M5 muscarinic receptor antagonists, primary screen, CHO cells, Fluo-8 calcium fluorescence; AID 624040, 2012; actives 0.59% (n = 360,000); Muscarinic acetylcholine receptor M5 (Homo sapiens), P08912; CHO-hM5 cells, ACh EC80; inhibition, % at 3 µM;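 active = inhibition above a per-plate cutoff, the mean of that plate's test compounds plus 3 SD, cut at about 27% in these data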;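 also: 0% = acetylcholine EC80 with DMSO and 100% = DMSO without agonist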
M5 PAM: human M5 muscarinic receptor positive allosteric modulators, primary screen, CHO-K1 cells, Fluo-8 calcium fluorescence; actives 0.3% (n = 360,000); Muscarinic acetylcholine receptor M5 (Homo sapiens), P08912; CHO-K1 hM5, ACh EC20 PAM; 0% = ACh EC20, 100% = ACh EC100; activation, % at 3 µM;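 active = activation above the run cutoff, the mean activation of all test compounds plus 3 SD, cut at about 18% in these data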
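system = human M5 receptor in CHO-K1 cells | compound = one concentration, 3 µM final (nominal) | schedule = Post-acetylcholine fluorescence recording 140 s | signal = Fluo-8 calcium dye fluorescence, kinetic read | benchmarks = low control EC20 acetylcholine (0%), high control EC100 acetylcholine (100%) | repeats = singlicate, one well per test compound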
CHRM4 antagonist: human M4 muscarinic receptor antagonists, primary screen, CHO cells, Fluo-8 calcium fluorescence | inhibition, % at 3 µM | actives 0.73% (n = 360,000) | Muscarinic acetylcholine receptor M4 (Homo sapiens), P08173 | CHO-hM4 cells, ACh EC80;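 active = inhibition above its plate's cutoff, the mean inhibition of sample wells plus 3 SD, cut at about 27% in these data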;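 also: 0% = acetylcholine EC80 with DMSO and 100% = DMSO without agonist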
Target sequence (P08173 whole entry, looked up): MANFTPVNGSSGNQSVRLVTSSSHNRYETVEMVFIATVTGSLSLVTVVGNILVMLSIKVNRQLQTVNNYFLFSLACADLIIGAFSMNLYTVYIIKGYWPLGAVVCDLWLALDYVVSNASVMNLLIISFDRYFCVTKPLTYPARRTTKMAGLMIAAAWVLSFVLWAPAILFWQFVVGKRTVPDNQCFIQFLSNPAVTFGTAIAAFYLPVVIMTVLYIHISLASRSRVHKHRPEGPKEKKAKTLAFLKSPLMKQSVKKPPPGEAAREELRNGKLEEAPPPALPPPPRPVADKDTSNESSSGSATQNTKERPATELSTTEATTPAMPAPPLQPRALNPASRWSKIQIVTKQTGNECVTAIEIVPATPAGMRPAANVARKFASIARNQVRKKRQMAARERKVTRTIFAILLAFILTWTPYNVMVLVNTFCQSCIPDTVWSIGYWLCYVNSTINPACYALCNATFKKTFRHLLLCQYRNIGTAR
CHRM4 agonist: human M4 muscarinic receptor agonists, primary screen, CHO-K1 cells, Fluo-8 calcium fluorescence | CHO-K1 hM4/Gqi5; vehicle 0%, full acetylcholine response 100% | activation, % at 3 µM | actives 0.14% (n = 360,000);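 active = activation above the run mean over all test wells plus 3 SD, cut at about 32% in these data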;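 also: peak over basal fluorescence ratio per well then scaled between controls; 0% = DMSO wells and 100% = acetylcholine at EC100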
CHRM5 agonist: human M5 muscarinic receptor agonists, primary screen, CHO-K1 cells, Fluo-8 calcium fluorescence. actives 0.19% (n = 360,000). AID 624037, 2012. Muscarinic acetylcholine receptor M5 (Homo sapiens), P08912. activation, % at 3 µM. CHO-K1 hM5 cells; 0% DMSO wells, 100% maximal acetylcholine response;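 active = activation above the run's mean over test compounds plus 3 SD, cut at about 23% in these data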;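 also: signal is peak over basal fluorescence ratio across the kinetic read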
M4 PAM: human M4 muscarinic receptor positive allosteric modulators, primary screen, CHO-K1 cells, Fluo-8 calcium fluorescence; activation, % at 3 µM; Muscarinic acetylcholine receptor M4 (Homo sapiens), P08173; actives 0.4% (n = 360,000); CHO-K1 hM4/Gqi5, ACh EC20; 0% = ACh EC20, 100% = maximal ACh;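 active = activation above its plate's cutoff, the mean activation of sample wells plus 3 SD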
* = called active by the depositor. Most compounds without a hit are left out; they make up all but 1.8% or so of the library.

SMILES	CHRM5 antagonist	M5 PAM	CHRM4 antagonist	CHRM4 agonist	CHRM5 agonist	M4 PAM
CC(=O)c1ccc(NC(=O)CSc2ccc(-c3sc(C)nc3C)nn2)cc1	32*	-17	3	24	3	-8
Clc1ccc2c(c1)-c1[nH]ncc1CS2	1	-1	-3	0	-1	3
CCN(CC)CCCN(C(=O)c1cccc(C)c1)c1nc(-c2ccc(OC)cc2)cs1	16	-11	35*	16	-22	65*
COc1ccc(-n2nnnc2C(c2cccc3ccccc23)N2CCN(C/C=C/c3ccccc3)CC2)cc1 (stereo not given)	10	-17	9	2	-3	-10
CCCCN1C(=O)C(C#N)CC2=C1CC(C)(C)CC2=O (stereo not given)	-4	1	-3	0	0	7
Nc1nonc1C(=O)NCCNCc1ccccc1OCc1ccccc1F	2	-2	5	11	2	-10
O=C1NC[C@@H](Cc2cccc3ccccc23)N(CCCCC2CCCCC2)C1=O	1	11	-1	-1	0	5
O=C(Nc1ccccc1N1CCCC1)c1ccc([N+](=O)[O-])cc1Cl	-15	9	-16	1	-4	25*
CCN1/C(=C/C=C/c2sc3ccccc3[n+]2CC)Sc2ccccc21	18	-12	16	11	3	-9
CCOC(=O)C1CCCN(CCc2ccccc2)C1 (stereo not given)	20	-32	37*	1	-17	-15
O=C(Cc1ccccc1)N1CCc2[nH]nc(-c3ccccc3)c2C1	14	9	15	10	-4	18*
Cc1ccc(C(=O)c2coc3ccc(O)cc23)cc1	17	-13	0	-1	-6	-3
Cn1c(-c2ccccc2)c(Sc2ccccc2)c2cc(-c3ccc4cc[nH]c4c3)ccc21	-2	-1	-9	0	1	9
Cc1c(N2C(=O)CSC2c2ccccc2)c(=O)n(-c2ccccc2)n1C (stereo not given)	6	2	0	0	-1	2
O=C(N/N=C/c1ccc(Cl)cc1Cl)c1n[nH]c2c1CCCC2	-4	3	-12	1	-4	26*
COc1ccc(/C=C2\SC(=O)NC2=S)cc1OC	12	-18	20	33*	11	-28
O=C(NCCCSc1ccccc1)c1cc(Br)ccc1O	33*	-15	2	13	1	-9
COc1ccc(C)cc1N(CC(=O)Nc1ccc(S(=O)(=O)N2CCCC2)cc1)S(C)(=O)=O	2	-1	4	4	-3	3
CCCn1c(Cc2ccccc2)n[nH]c1=S	5	-5	4	1	-7	4
Nc1cc(Cl)ccc1C(=O)OCC(=O)NCc1cccs1	8	-14	4	2	-3	11
COc1ccc(NC(=O)COC(=O)C2CCCCC2)c([N+](=O)[O-])c1	4	-3	8	1	-1	6
COC(=O)C1=C(C)N(CCc2ccc(OC)c(OC)c2)C(=O)C1	21	28*	-15	4	-3	-6
Cc1ccc(S(=O)(=O)N2CCCC2C(=O)NCc2ccccc2Cl)cc1 (stereo not given)	-16	19*	2	1	3	0
COC(=O)Cc1ccc(OC(=O)CCS(=O)(=O)c2ccc(C)cc2)cc1	0	1	-1	0	-3	0
CCNc1nc(N2CCCC2)nc(N2CCCC2)n1	2	0	4	0	-7	-8
SMILES	CHRM5 antagonist	M5 PAM	CHRM4 antagonist	CHRM4 agonist	CHRM5 agonist	M4 PAM
FC(F)Oc1ccc(NC(=S)NCc2ccccc2)cc1Cl	33*	-16	12	13	4	-19
Cc1n[nH]c(C)c1CCNC(=O)C1CCC(=O)N(CCc2cccc(F)c2)C1 (stereo not given)	-6	24*	-8	0	3	10
COc1ccc(Cl)cc1NC(=O)CN(C)C(=O)CN1C(=O)NC(C)(c2ccc3ccccc3c2)C1=O (stereo not given)	3	6	6	8	6	8
CN1c2ccccc2-c2nc3ccccc3n2C1c1cccs1 (stereo not given)	9	18*	-10	-2	-4	7
N#C/C(=C/c1ccccc1)C(=O)NCc1ccccc1	-9	3	5	1	1	-3
O=C(CSc1ccc2nnc(-c3ccccn3)n2n1)Nc1ccccc1F	9	-9	-2	1	-1	-5
Cn1c(=O)[nH]c(=O)c2c1nc(CN1CCN(c3ccccc3F)CC1)n2CCCc1ccccc1	-8	-1	-15	0	0	22*
COC(=O)c1ccc(CN2CCCC(CO)(Cc3ccccc3F)C2)cc1 (stereo not given)	-2	0	7	4	-12	-13
O=C(NCCCc1ccccc1)c1cncc(Br)c1	3	-8	11	15	1	-11
c1ccc(Nc2nc(N3CCOCC3)nc(N3CCOCC3)n2)cc1	17	5	3	1	-3	31*
CCOc1ccc(S(=O)(=O)N2CCC(C(=O)N3CCCCCC3)CC2)cc1C	-15	50*	-8	4	15	3
CCOC(=O)C1C(=O)C(=O)N(C2CCCCC2)C1C(=O)OCC (stereo not given)	2	2	7	1	4	5
CN(C(=O)COC(=O)/C=C/c1ccc(C(F)(F)F)cc1)C1CCS(=O)(=O)C1 (stereo not given)	8	-2	5	4	1	-1
O=C(NNC(=O)c1cccc2ccccc12)c1ccc(-c2ccccc2)cc1	6	-16	-7	20	-2	-9
CC(=O)Oc1ccccc1N1C(=O)c2ccc(C(=O)O)cc2C1=O	2	12	31*	2	-1	28
CCCCN1CCc2c(c3ccccc3n2Cc2ccccc2)C1	4	-15	-12	2	-5	-9
Cc1sc2ncnc(N3CCC(C(=O)Nc4ccc(Br)cc4Br)CC3)c2c1C	-2	0	-5	0	2	22*
COc1cccc(CNC(=O)Cc2ccc(NC(=O)C3=C(C)OCCS3)cc2)c1	-9	1	-17	2	0	3
